Results reported in ChEMBL document CHEMBL1122275, “1,3-dipalmitoylglycerol ester of chlorambucil as a lymphotropic, orally administrable antineoplastic agent” (J Med Chem, 1983).
Where “and” joins values, the source holds several entries; their conditions need not be identical. Equal entries are not always repeated.

Key:
Mus musculus [1] = test: Antitumor activity measured as Body weight change (BWC) between day 1 and 5 at 0.17 […] dose against po inoculated P388 leukemia in CDF1 mice; type: functional
Method in brief: (§1)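 Male CDF1 mice (18-22 g; 6 per dose, 24 controls) received 10^6 viable P388 cells sc on day 0. Drugs in 0.3% hydroxypropylcellulose/saline were given ip or orally, daily for 4 days from 24 h and again on day 10. Survival was followed to day 40. T/C = MST ratio ×100. BWC covers day 1 to day 5. Toxicity was judged by NCI norms.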

Mus musculus [2] = test: Antitumor a dose 0.23 […] against po inoculated P388 leukemia in CDF1 mice; Toxic; type: toxicity, organism-based; details: in vivo; method in brief: as §1
Mus musculus [3] = test: Antitumor activity measured as T/C at 0.17 […] dose against po inoculated P388 leukemia in CDF1 mice; type: functional; method in brief: as §1
Mus musculus [4] = test: Antitumor a dose 0.052 […] against ip inoculated P388 leukemia in CDF1 mice; type: functional
Method in brief: (§2)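 Groups of six male CDF1 mice (18-22 g) were inoculated ip on day 0 with 1×10^6 viable P388 ascites cells from DBA/2 passage, suspended in chilled 0.9% saline. Drugs were suspended in 0.3% hydroxypropylcellulose in saline and given ip daily for 4 days starting at 24 h. Survival was followed to day 40. T/C = treated/control MST ×100, with 24 controls. BWC = mean weight change from day 1 to day 5.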

Mus musculus [5] = test: Antitumor activity measured as Body weight change (BWC) between day 1 and 5 at 0.035 […] dose against sc inoculated P388 leukemia in CDF1 mice; type: functional; method in brief: as §1
Mus musculus [6] = test: Antitumor activity measured as T/C at 0.035 […] dose against ip inoculated P388 leukemia in CDF1 mice; type: functional; method in brief: as §2
Mus musculus [7] = test: Antitumor a dose 0.11 […] against po inoculated P388 leukemia in CDF1 mice; type: functional; method in brief: as §1
Mus musculus [8] = test: Antitumor activity measured as Body weight change (BWC) between day 1 and 5 at 0.069 […] dose against sc inoculated P388 leukemia in CDF1 mice; type: functional; method in brief: as §1
Mus musculus [9] = test: Antitumor a dose 0.17 […] against po inoculated P388 leukemia in CDF1 mice; type: functional; method in brief: as §1
Mus musculus [10] = test: Antitumor activity measured as Body weight change (BWC) between day 1 and 5 at 0.069 […] dose against ip inoculated P388 leukemia in CDF1 mice; type: functional; method in brief: as §2
Mus musculus [11] = test: Antitumor activity measured as Body weight change (BWC) between day 1 and 5 at 0.052 […] dose against ip inoculated P388 leukemia in CDF1 mice; type: functional; method in brief: as §2
Mus musculus [12] = test: Antitumor a dose 0.069 […] against ip inoculated P388 leukemia in CDF1 mice; type: functional; method in brief: as §2
Mus musculus [13] = test: Antitumor a dose 0.035 nmol/kg against ip inoculated P388 leukemia in CDF1 mice; type: functional; method in brief: as §2
Mus musculus [14] = test: Antitumor activity measured as T/C at 0.069 […] dose against ip inoculated P388 leukemia in CDF1 mice; type: functional; method in brief: as §2
Mus musculus [15] = test: Antitumor activity measured as Body weight change (BWC) between day 1 and 5 at 0.052 […] dose against sc inoculated P388 leukemia in CDF1 mice; type: functional; method in brief: as §1
Mus musculus [16] = test: Antitumor activity measured as Body weight change (BWC) between day 1 and 5 at 0.035 […] dose against ip inoculated P388 leukemia in CDF1 mice; type: functional; method in brief: as §2
Mus musculus [17] = test: Antitumor activity measured as T/C at 0.11 […] dose against po inoculated P388 leukemia in CDF1 mice; type: functional; method in brief: as §1
Mus musculus [18] = test: Antitumor activity measured as Body weight change (BWC) between day 1 and 5 at 0.11 […] dose against po inoculated P388 leukemia in CDF1 mice; type: functional; method in brief: as §1
Mus musculus [19] = test: Antitumor activity measured as T/C at 0.23 […] dose against po inoculated P388 leukemia in CDF1 mice; Toxic; type: functional, organism-based; method in brief: as §1
Mus musculus [20] = test: Antitumor a dose 0.035 nmol/Kg against ip inoculated P388 leukemia in CDF1 mice; type: functional; method in brief: as §2
Mus musculus [21] = test: Antitumor activity measured as T/C at 0.052 […] dose against ip inoculated P388 leukemia in CDF1 mice; type: functional; method in brief: as §2
Mus musculus [22] = test: Antitumor activity measured as T/C at 0.11 […] dose against po inoculated P388 leukemia in CDF1 mice; Toxic; type: toxicity, organism-based; details: in vivo; method in brief: as §1
Mus musculus [23] = test: Antitumor activity measured as Body weight change (BWC) between day 1 and 5 at 0.033 […] dose against sc inoculated P388 leukemia in CDF1 mice; type: functional; method in brief: as §1
Mus musculus [24] = test: Antitumor activity measured as T/C at 0.066 […] dose against ip inoculated P388 leukemia in CDF1 mice; type: functional; method in brief: as §2
Mus musculus [25] = test: Antitumor activity measured as Body weight change (BWC) between day 1 and 5 at 0.033 […] dose against ip inoculated P388 leukemia in CDF1 mice; type: functional; method in brief: as §2
Mus musculus [26] = test: Antitumor activity measured as T/C at 0.066 […] dose against po inoculated P388 leukemia in CDF1 mice; type: functional; method in brief: as §1
Mus musculus [27] = test: Antitumor a dose 0.033 nmol/kg against ip inoculated P388 leukemia in CDF1 mice; type: functional; method in brief: as §2
Mus musculus [28] = test: Antitumor a dose 0.066 […] against po inoculated P388 leukemia in CDF1 mice; type: functional; method in brief: as §1
Mus musculus [29] = test: Antitumor activity measured as Body weight change (BWC) between day 1 and 5 at 0.066 […] dose against ip inoculated P388 leukemia in CDF1 mice; type: functional; method in brief: as §2
Mus musculus [30] = test: Antitumor activity measured as T/C at 0.050 […] dose against ip inoculated P388 leukemia in CDF1 mice; type: functional; method in brief: as §2
Mus musculus [31] = test: Antitumor a dose 0.066 […] against ip inoculated P388 leukemia in CDF1 mice; type: functional; method in brief: as §2
Mus musculus [32] = test: Antitumor activity measured as T/C at 0.033 […] dose against ip inoculated P388 leukemia in CDF1 mice; type: functional; method in brief: as §2
Mus musculus [33] = test: Antitumor activity measured as T/C at 0.16 […] dose against po inoculated P388 leukemia in CDF1 mice; Toxic; type: toxicity, organism-based; details: in vivo; method in brief: as §1
Mus musculus [34] = test: Antitumor a dose 0.066 […] against ip inoculated P388 leukemia in CDF1 mice; Toxic; type: toxicity, organism-based; details: in vivo; method in brief: as §1
Mus musculus [35] = test: Antitumor activity measured as T/C at 0.066 […] dose against ip inoculated P388 leukemia in CDF1 mice; Toxic; type: toxicity, organism-based; details: in vivo; method in brief: as §1
Mus musculus [36] = test: Antitumor a dose 0.16 […] against po inoculated P388 leukemia in CDF1 mice; Toxic; type: toxicity, organism-based; details: in vivo; method in brief: as §1
Mus musculus [37] = test: Antitumor activity measured as Body weight change (BWC) between day 1 and 5 at 0.066 […] dose against sc inoculated P388 leukemia in CDF1 mice; type: functional; method in brief: as §1
Mus musculus [38] = test: Antitumor activity measured as Body weight change (BWC) between day 1 and 5 at 0.066 […] dose against po inoculated P388 leukemia in CDF1 mice; type: functional; method in brief: as §1
Mus musculus [39] = test: Antitumor activity measured as Body weight change (BWC) between day 1 and 5 at 0.050 […] dose against ip inoculated P388 leukemia in CDF1 mice; type: functional; method in brief: as §2
Mus musculus [40] = test: Antitumor a dose 0.11 […] against po inoculated P388 leukemia in CDF1 mice; Toxic; type: toxicity, organism-based; details: in vivo; method in brief: as §1
Mus musculus [41] = test: Antitumor a dose 0.033 nmol/Kg against ip inoculated P388 leukemia in CDF1 mice; type: functional; method in brief: as §2
Mus musculus [42] = test: Antitumor a dose 0.050 […] against ip inoculated P388 leukemia in CDF1 mice; type: functional; method in brief: as §2
Mus musculus [43] = test: Antitumor activity measured as Body weight change (BWC) between day 1 and 5 at 0.050 […] dose against sc inoculated P388 leukemia in CDF1 mice; type: functional; method in brief: as §1

## CCCCCCCCCCCCCCCC(=O)OCC(COC(=O)CCCCCCCCCCCCCCC)OC(=O)CCCc1ccc(N(CCCl)CCCl)cc1
Mus musculus [1]
  BWC: -3.9 g
Mus musculus [2]
  MST: Toxic
Mus musculus [3]
  T/C: 234%
Mus musculus [4]
  MST: 22 days and 21.5 days
Mus musculus [5]
  BWC: -2.35 g
Mus musculus [6]
  T/C: 170% and 141%
Mus musculus [7]
  MST: 24.5 days
Mus musculus [8]
  BWC: -3.95 g
Mus musculus [9]
  MST: 34 days
Mus musculus [10]
  BWC: -2.6 g
Mus musculus [11]
  BWC: -2 g
Mus musculus [12]
  MST: 26.5 days and 23.5 days
Mus musculus [13]
  MST: 17 days
Mus musculus [14]
  T/C: 265% and 162%
Mus musculus [15]
  BWC: -2.55 g
Mus musculus [16]
  BWC: -1.6 g
Mus musculus [17]
  T/C: 168%
Mus musculus [18]
  BWC: -3.5 g
Mus musculus [19]
  T/C: Toxic
Mus musculus [20]
  MST: 20.5 days
Mus musculus [21]
  T/C: 220% and 148%

## O=C(O)CCCc1ccc(N(CCCl)CCCl)cc1 [CHLORAMBUCIL]
Mus musculus [22]
  T/C: Toxic
Mus musculus [23]
  BWC: -2.55 g
Mus musculus [24]
  T/C: 230%
Mus musculus [25]
  BWC: -2.2 g
Mus musculus [26]
  T/C: 155%
Mus musculus [27]
  MST: 16.9 days
Mus musculus [28]
  MST: 22.5 days
Mus musculus [29]
  BWC: -3.4 g
Mus musculus [30]
  T/C: 195% and 148%
Mus musculus [31]
  MST: 23 days
Mus musculus [32]
  T/C: 169% and 134%
Mus musculus [33]
  T/C: Toxic
Mus musculus [34]
  MST: Toxic
Mus musculus [35]
  T/C: Toxic
Mus musculus [36]
  MST: Toxic
Mus musculus [37]
  BWC: -3.95 g
Mus musculus [38]
  BWC: -4.15 g
Mus musculus [39]
  BWC: -2.9 g
Mus musculus [40]
  MST: Toxic
Mus musculus [41]
  MST: 19.5 days
Mus musculus [42]
  MST: 19.5 days and 21.5 days
Mus musculus [43]
  BWC: -2.95 g
